Assay outcomes: PubChem, Johns Hopkins Ion Channel Center
Only some compounds are listed: those with a hit (about 3.7% of all), similar ones and a draw of the others.
KCNK3 inh = human KCNK3 channel inhibitors, primary screen, CHO cells, FluxOR thallium flux, B-score | B-score at 10 µM | Potassium channel subfamily K member 3 (Homo sapiens), O14649 | hit rate 0.84% among 340,000 | FluxOR fluorescence; hits give low values | AID 602410, 2012;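 active = B-score under library mean minus 4 SD, starting fluorescence ratio at most library mean plus 5 SD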;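 note: more negative B-score means stronger inhibition of thallium flux through KCNK3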
KCNQ1 block = inhibitors of human KCNQ1 channel, primary screen, cell-based, thallium flux, high-throughput; CHO-K1 KCNQ1, FluxOR thallium flux fluorescence; hits give high values; Potassium voltage-gated channel subfamily KQT member 1 (Homo sapiens), P51787; B-score at 10 µM; hit rate 1.3% among 310,000; AID 2642, 2010;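 active = compounds whose thallium flux B-score, printed positive for inhibition, exceeds three library SD while starting fluorescence stays within three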;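 note: channel opened by potassium depolarization with thallium stimulus after 20 min compound exposure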
Target sequence (P51787 whole entry, looked up): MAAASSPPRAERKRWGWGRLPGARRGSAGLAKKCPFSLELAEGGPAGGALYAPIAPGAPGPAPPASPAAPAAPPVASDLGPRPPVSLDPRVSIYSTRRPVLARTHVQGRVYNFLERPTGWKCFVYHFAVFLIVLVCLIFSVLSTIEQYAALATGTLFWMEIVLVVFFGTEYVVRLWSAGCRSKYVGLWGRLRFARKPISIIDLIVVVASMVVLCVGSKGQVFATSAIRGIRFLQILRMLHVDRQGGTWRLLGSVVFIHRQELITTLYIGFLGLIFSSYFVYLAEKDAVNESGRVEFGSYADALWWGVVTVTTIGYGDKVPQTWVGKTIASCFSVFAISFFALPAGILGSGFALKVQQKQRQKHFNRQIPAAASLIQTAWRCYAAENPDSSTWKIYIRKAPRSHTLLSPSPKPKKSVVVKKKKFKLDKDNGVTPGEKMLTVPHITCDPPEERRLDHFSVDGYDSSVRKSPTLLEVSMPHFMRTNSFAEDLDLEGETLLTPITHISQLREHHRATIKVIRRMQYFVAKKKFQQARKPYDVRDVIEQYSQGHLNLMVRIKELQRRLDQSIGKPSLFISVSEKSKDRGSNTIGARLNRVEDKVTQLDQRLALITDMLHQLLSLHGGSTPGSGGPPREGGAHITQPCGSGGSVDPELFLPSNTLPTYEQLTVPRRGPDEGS
KCNK9 inh = KCNK9 potassium channel inhibitors, primary screen, HEK293 cells, thallium flux; Potassium channel subfamily K member 9 (Homo sapiens), Q9NPC2; FluxOR thallium flux fluorescence; hits give low values; B-score at 10 µM; hit rate 1.2% among 310,000;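 active = ratio B-score over 3 SD below the library mean, with starting fluorescence within 5 SD of its mean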;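 note: negative B-score means less thallium flux so channel inhibition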
KCNQ1 act = potentiators or activators of KCNQ1 channel, primary screen, cell-based, thallium flux, high-throughput. B-score at 10 µM. hit rate 0.35% among 310,000. CHO-K1 KCNQ1, thallium flux FluxOR fluorescence; hits give high values. Potassium voltage-gated channel subfamily KQT member 1 (Homo sapiens), P51787;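 active = fluorescence ratio B-score, a plate-corrected score, at least three library SD, with initial intensity B-score within 5 SD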
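Medium – assay buffer, equal DMSO in all wells · Material – CHO-K1 cell line with stable KCNQ1 potassium channel expression · Signal – kinetic FluxOR thallium fluorescence, 10-s 1-Hz baseline, 110-s post-stimulus read · Compound – single concentration per compound, DMSO matched to controls · Schedule – 37 °C overnight plating, 90-min dark dye load, 20-min compound pretreatment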
Kir21 block = inhibitors of mouse Kir2.1 inward-rectifier potassium channel; Inward rectifier potassium channel 2 (Mus musculus), P35561; HEK293-Kir2.1, FluxOR thallium flux fluorescence; hits give low values; B-score at 10 µM; hit rate 0.85% among 310,000; AID 1672, 2009;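 active = fluorescence ratio B-score at or below minus 3 SD of library scores, with starting-brightness B-score within 2 SD, cut at about -4.2 in these data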;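 note: channel flux triggered by added potassium and thallium sulfate stimulus; B-score of peak minus minimum fluorescence over baseline after thallium stimulus; more negative B-score means stronger Kir2.1 block with less thallium influx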
hERG protect = hERG rescue from dofetilide block, primary screen, cell-based, CHO-hERG, FluxOR thallium flux, dofetilide IC70 | Voltage-gated inwardly rectifying potassium channel KCNH2 (Homo sapiens), Q12809 | dofetilide IC70 present | activation (rescue from dofetilide block), less the hit threshold, % at 10 µM | hit rate 0.51% among 310,000 | AID 1511, 2009;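 active = activation above the mean of controls blocked by dofetilide plus 5 SD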;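 note: thallium influx through hERG after potassium depolarization seen as dye fluorescence rise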
KCNK9 block conf = KCNK9 potassium channel inhibitors, confirmation, HEK293 cells, thallium flux, duplicate; AID 492992, 2010; shares compounds with KCNK9 inh; FluxOR thallium flux fluorescence; inhibition, % at 10 µM; hit rate 43% among 4,900;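 active = thallium signal inhibited by more than 5 SD of the compound-free buffer control wells, on both duplicate plates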
Kir2-1 spec = mouse Kir2.1 channel inhibition, confirmation, selectivity assay for KCNK9 modulator project, cell-based, HEK293, thallium flux | shares compounds with KCNK9 inh | Kir2.1 cells, FluxOR thallium flux fluorescence | inhibition, % at 10 µM | hit rate 4% among 4,900;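 active = thallium signal drop more than 5 SD beyond the mean of the no-compound control wells, seen in both duplicate plates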;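 note: signal is fluorescence rise after thallium addition divided by baseline fluorescence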
HEK293 Tl ctr = thallium flux in non-induced HEK293 cells, confirmation, counter-screen for KCNK9 inhibitor project, cell-based, second counter screen, non-induced KCNK9-HEK293; shares compounds with KCNK9 inh; FluxOR thallium flux; inhibition, % at 10 µM; hit rate 40% among 4,900;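 active = thallium signal drop beyond 5 SD of the untreated control mean, on both duplicate plates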
Numbers stand for hits.

What do the screens show for `CCOC(=O)NC(=O)CSc1nc(-c2ccc(C)c(C)c2)cn1-c1ccccc1`?
KCNK3 inh: inactive; KCNQ1 block: inactive; KCNK9 inh: -8.2; KCNQ1 act: inactive; Kir21 block: inactive; hERG protect: inactive; KCNK9 block conf: 42%; Kir2-1 spec: inactive; HEK293 Tl ctr: 36%

How did CCCC(=NCCc1c(C)[nH]c2ccccc12)C1=C(O)CC(c2ccccc2)CC1=O (stereo not given) do in these assays?
KCNK3 inh: inactive; KCNQ1 block: inactive; KCNK9 inh: inactive; KCNQ1 act: inactive; Kir21 block: inactive; hERG protect: inactive; KCNK9 block conf: inactive; Kir2-1 spec: inactive; HEK293 Tl ctr: inactive

How did CCCNC(=O)c1c(O)c2cccc3c2n(c1=O)CCC3 do in these assays?
KCNK3 inh: inactive; KCNQ1 block: inactive; KCNK9 inh: inactive; KCNQ1 act: inactive; Kir21 block: inactive; hERG protect: inactive

What do the screens show for `COc1ccc(NC(=O)CN(C)C(=O)c2cc3c(s2)CCC(C)C3)cc1` (stereo not given)?
KCNK3 inh: inactive; KCNQ1 block: inactive; KCNK9 inh: inactive; KCNQ1 act: inactive; Kir21 block: inactive; hERG protect: inactive

What do the screens show for `Cc1ccc(/C=N/NC(=O)c2cc3c(s2)CCCC3)o1`?
KCNK3 inh: inactive

How did C=CCn1c(=N)n(CC(=O)c2ccc(Br)cc2)c2ccccc21 do in these assays?
KCNK3 inh: inactive; KCNQ1 block: inactive; KCNK9 inh: inactive; KCNQ1 act: inactive; Kir21 block: inactive; hERG protect: inactive

How did CNC(=S)N1N=C(c2cccs2)CC1c1ccc(F)cc1 (stereo not given) do in these assays?
KCNK3 inh: inactive; KCNQ1 block: inactive; KCNK9 inh: inactive; KCNQ1 act: inactive; Kir21 block: inactive; hERG protect: inactive

Results for CCN(CC(=O)Nc1ccc2c(c1)OCCO2)C(=O)C(C)Oc1ccc(F)cc1 (stereo not given) ?
KCNK3 inh: inactive

Results for Cc1ccc(NC(=O)c2oc3ccccc3c2NC(=O)C2CCCO2)cc1C (stereo not given) ?
KCNK3 inh: inactive; KCNQ1 block: inactive; KCNK9 inh: inactive; KCNQ1 act: inactive; Kir21 block: inactive; hERG protect: inactive; KCNK9 block conf: inactive; Kir2-1 spec: inactive; HEK293 Tl ctr: inactive

Results for Cc1ccc(C(=O)Nc2ccc(Cc3ccncc3)cc2)cc1[N+](=O)[O-] ?
KCNK3 inh: inactive; KCNQ1 block: inactive; KCNK9 inh: inactive; KCNQ1 act: inactive; Kir21 block: inactive; hERG protect: inactive; KCNK9 block conf: inactive; Kir2-1 spec: inactive; HEK293 Tl ctr: inactive

What do the screens show for `O=C(c1ccccn1)N1CCCC(N2CCN(c3ccc(F)cc3)CC2)C1` (stereo not given)?
KCNK3 inh: inactive; KCNQ1 block: inactive; KCNK9 inh: inactive; KCNQ1 act: inactive; Kir21 block: inactive; hERG protect: inactive

How did Cc1cc(C(=O)OC(C)C(=O)Nc2nc(-c3ccccc3)cs2)c(C)o1 (stereo not given) do in these assays?
KCNK3 inh: inactive; KCNQ1 block: inactive; KCNK9 inh: inactive; KCNQ1 act: inactive; Kir21 block: inactive; hERG protect: inactive; KCNK9 block conf: inactive; Kir2-1 spec: inactive; HEK293 Tl ctr: inactive

What do the screens show for `Cc1[nH][nH]c(=O)c1C(c1ccc(-c2ccc(Cl)c(Cl)c2)o1)c1c(C)[nH][nH]c1=O`?
KCNK3 inh: inactive; KCNQ1 block: inactive; KCNK9 inh: inactive; KCNQ1 act: 10; Kir21 block: inactive; hERG protect: inactive; KCNK9 block conf: inactive; Kir2-1 spec: inactive; HEK293 Tl ctr: inactive

How did COc1ccc(S(=O)(=O)N2CC(C)N(C(=O)N(C)C)C2C)cc1 (stereo not given) do in these assays?
KCNK3 inh: inactive; KCNQ1 block: inactive; KCNK9 inh: inactive; KCNQ1 act: inactive; Kir21 block: inactive; hERG protect: inactive

How did O=C(c1ccc2ccccc2c1)C1CCCN(C(=O)c2cccnc2)C1 (stereo not given) do in these assays?
KCNK3 inh: inactive; KCNQ1 block: inactive; KCNK9 inh: inactive; KCNQ1 act: inactive; Kir21 block: inactive; hERG protect: inactive

What do the screens show for `COC(=O)c1ccc(C(C(=O)NC2CCCCC2)N(Cc2ccc(F)cc2)C(=O)Cc2cccs2)cc1` (stereo not given)?
KCNK3 inh: inactive; KCNQ1 block: inactive; KCNK9 inh: -10.5; KCNQ1 act: inactive; Kir21 block: inactive; hERG protect: inactive; KCNK9 block conf: inactive; Kir2-1 spec: inactive; HEK293 Tl ctr: 31.0%

How did COc1ccc(NS(=O)(=O)c2ccc3oc(SCc4ccc(F)cc4)nc3c2)cc1 do in these assays?
KCNK3 inh: inactive; KCNQ1 block: inactive; KCNK9 inh: inactive; KCNQ1 act: inactive; Kir21 block: inactive; hERG protect: inactive; KCNK9 block conf: inactive; Kir2-1 spec: inactive; HEK293 Tl ctr: inactive

What do the screens show for `CC(C)N(CCCNC(=O)Cn1c(=O)c2cccn2c2ccc(F)cc21)Cc1ccccc1`?
KCNK3 inh: inactive; KCNQ1 block: inactive; KCNK9 inh: inactive; KCNQ1 act: inactive; Kir21 block: inactive; hERG protect: inactive

How did COc1ccc(N2CCN(C(=O)CC34CC5CC(CC(C5)C3)C4)CC2)c([N+](=O)[O-])c1 do in these assays?
KCNK3 inh: inactive; KCNQ1 block: inactive; KCNK9 inh: -12; KCNQ1 act: inactive; Kir21 block: inactive; hERG protect: inactive; KCNK9 block conf: 66%; Kir2-1 spec: inactive; HEK293 Tl ctr: inactive

Results for Cc1ccc(NC(=O)CSCc2ccc(F)cc2)cc1 ?
KCNK3 inh: inactive; KCNQ1 block: inactive; KCNK9 inh: inactive; KCNQ1 act: inactive; Kir21 block: inactive; hERG protect: inactive

How did COC(=O)CSc1nc(SCc2ccccc2Cl)nc2c1CCCC2 do in these assays?
KCNK3 inh: inactive; KCNQ1 block: inactive; KCNK9 inh: inactive; KCNQ1 act: inactive; Kir21 block: inactive; hERG protect: inactive; KCNK9 block conf: inactive; Kir2-1 spec: inactive; HEK293 Tl ctr: inactive
